Measured values from PMC11969444 (RSC Advances, 2025).

Tests used:
β-glucosidase = experiment: In vitro β-glucosidase inhibitory assay; assay type: biochemical; details: read-out: β-Glucosidase IC50 ± SEM; mean ± standard error of the mean
How it was run: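 β-Glucosidase solution (0.5 U mL−1) was preincubated with test compound at varying concentrations in 0.1 M phosphate buffer, pH 6.9, at 37 °C for 15 min. The reaction was started with 5 mM p-nitrophenyl-β-D-glucopyranoside solution in the same buffer and run at 37 °C for 15 min. It was stopped with 0.2 M sodium carbonate and read at 405 nm. Controls were a sample-free reaction and an enzyme-free blank.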

[1] = system: PGLT-induced diabetic rats; experiment: Antihyperlipidemic effects; assay type: in vivo; details: 10 mg kg^−1, 28 days
How it was run: (§1)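 Rats were given PGLT to induce diabetes and treated with test compounds for 28 days. Blood glucose and body weight were recorded on days 1, 7, 14, 21 and 28. Serum was assayed for TG, total CH, LDL, HDL, SGOT, SGPT and ALP. Groups were normal control, diabetic control and treated, n = 8 per group, shown as mean ± SEM. Treated groups were compared with diabetic control by one-way ANOVA with Dunnett's post hoc test.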

[2] = system: PGLT-induced diabetic rats; experiment: Serum hepatic marker enzymes; assay type: in vivo; details: 10 mg kg^−1, serum
How it was run: as §1

Effect on body weights = assay type: in vivo, rats
How it was run: as §1

[3] = system: PGLT-induced diabetic rats; experiment: Blood glucose level in PGLT-induced diabetes; assay type: in vivo
How it was run: as §1

Row | IC50 (β-glucosidase) [µM] | Compound | HDL [1] [mg/dL] | LDL [1] [mg/dL] | TG [1] [mg/dL] | Total CH [1] [mg/dL] | ALP [2] [IU] | SGOT [2] [IU] | SGPT [2] [IU] | Body weight (Effect on body weights; 10 mg kg^−1, 1st day) | Body weight (Effect on body weights; 10 mg kg^−1, 7th day) | Body weight (Effect on body weights; 10 mg kg^−1, 14th day) | Body weight (Effect on body weights; 10 mg kg^−1, 21st day) | Body weight (Effect on body weights; 10 mg kg^−1, 28th day) | weight loss (Effect on body weights; day 1 to day 28, PGLT-treated group) [%] | Blood glucose level ([3]; 10 mg kg^−1, 1st day) [mg per dL] | Blood glucose level ([3]; 10 mg kg^−1, 7th day) [mg per dL] | Blood glucose level ([3]; 10 mg kg^−1, 14th day) [mg per dL] | Blood glucose level ([3]; 10 mg kg^−1, 21st day) [mg per dL] | Blood glucose level ([3]; 10 mg kg^−1, 28th day, listed as p-Nitrophenyl-β-D-glucopyranoside (PGLT)) [mg per dL] | Blood glucose level ([3]; 10 mg kg^−1, 28th day, listed as p-nitrophenyl-β-D-glucopyranoside (PGLT)) [mg per dL]
2 |  | O=[N+]([O-])c1ccc(O[C@@H]2O[C@H](CO)[C@@H](O)[C@H](O)[C@H]2O)cc1 [PGLT, p-nitrophenyl-β-D-glucopyranoside] | 55.72 ± 2.01 | 87.58 ± 2.96 | 96.36 ± 4.51 | 104.73 ± 4.83 | 171.04 ± 3.91 | 21.39 ± 1.79 | 21.17 ± 1.88 | 20.16 ± 1.71 | 19.88 ± 1.81 | 20.01 ± 1.61 | 19.70 ± 1.69 | 19.66 ± 1.51 | 2.48 | 402.22 ± 4.97 | 229.56 ± 4.80 | 154.06 ± 4.59 | 119.70 ± 4.87 | 102.27 ± 4.31 | 102.27 ± 4.31
